Calls of active or inactive are those of the source. The calls are words filed in the database; no cut-off is given here.

The target in data set [1] is Kappa-type opioid receptor (Homo sapiens) (UniProt P41145). Description: Antagonist activity at Gi-coupled KOR (unknown origin) expressed in HEK293T cells assessed as reduction in histamine-induced inhibition of forskolin-stimulated cAMP accumulation preincubated for 10 to 15 followed by histamine addition for 10 mins and subsequent forskolin-stimulation by Glo-sensor assay. It counts as functional, cell-based. (In general: Cyclic AMP is a second messenger, typically raised through Gs and lowered through Gi signalling.)

The nature of data set [2]: AUClast in C57BL/6J mouse serum at 20 mg/kg, po by LC-MS/MS analysis. It counts as ADME, organism-based. On the set-up: dose 20 mg/kg, route oral, time 0 - last. In a few lines:
(§1)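 Male C57BL/6J mice, 6-8 weeks, 20 ± 5 g, fasted overnight (12-16 h), n = 5 per time point. Single 20 mg/kg oral dose given by feeding needle as a 2.5 mg/mL suspension in 1% w/v gum acacia and water. Serum and brain (homogenized 1:6 w/v in PBS) sampled up to 24 h. Liquid-liquid extraction, then LC-MS/MS in positive MRM mode with phenacetin as internal standard. Linear range 0.25-200 ng/mL. Non-compartmental and compartmental analysis.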

Data set [3] concerns the target Histamine H1 receptor (Homo sapiens) (UniProt P35367). Description: Antagonist activity at H1R (unknown origin) expressed in HEK293 cells harboring luc2P/NFAT-RE plasmid at 10 uM after 6 to 8 hrs by luciferase reporter gene assay. It counts as cell-based. The method, boiled down: (§2)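 NFAT-RE luciferase assay in HEK293T cells transiently co-transfected with luc2P/NFAT-RE plasmid and receptor plasmid. Cells plated in DMEM and incubated overnight at 37 °C, 5% CO₂. Compounds and reference ligands applied for 6-8 h. Luciferase read after adding Bright-Glo substrate (1 mg/ml final).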

Data set [4] in a line: Half life in C57BL/6J mouse brain at 20 mg/kg, po by LC-MS/MS analysis. It counts as ADME, organism-based. The method, boiled down: (§3)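 Male C57BL/6J mice (6-8 weeks, 20 ± 5 g) fasted overnight (12-16 h) got a single 20 mg/kg oral dose as 2.5 mg/mL suspension in 1% w/v gum acacia; n=5 per time point. Serum and brain (PBS homogenate 1:6 w/v) sampled up to 24 h. Parent and demethylated metabolite quantified by LC-MS/MS after liquid-liquid extraction (C18, MRM, phenacetin internal standard; linear 0.25-200 ng/mL). Two-compartment open model fit.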

Data set [5] is described as follows: Cmax in C57BL/6J mouse brain at 20 mg/kg, po by LC-MS/MS analysis. It counts as ADME, organism-based. On the set-up: dose 20 mg/kg, route oral. The conditions noted are these: in vivo. The method, boiled down:
as §3

Data set [6] can be described thus: Protein binding in C57BL/6J mouse plasma by equilibrium dialysis method. It counts as ADME, cell-free. To be noted: read-out: PPB (converted). In a few lines:
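Plasma protein binding and unbound fraction in mouse brain tissue homogenate measured by equilibrium dialysis.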
On the technique in general: In equilibrium dialysis free small molecules cross a membrane that holds back macromolecules.

Data set [7] concerns the target T1, Muscarinic acetylcholine receptor M5 (Homo sapiens) (UniProt P08912).
T1 sequence (whole entry): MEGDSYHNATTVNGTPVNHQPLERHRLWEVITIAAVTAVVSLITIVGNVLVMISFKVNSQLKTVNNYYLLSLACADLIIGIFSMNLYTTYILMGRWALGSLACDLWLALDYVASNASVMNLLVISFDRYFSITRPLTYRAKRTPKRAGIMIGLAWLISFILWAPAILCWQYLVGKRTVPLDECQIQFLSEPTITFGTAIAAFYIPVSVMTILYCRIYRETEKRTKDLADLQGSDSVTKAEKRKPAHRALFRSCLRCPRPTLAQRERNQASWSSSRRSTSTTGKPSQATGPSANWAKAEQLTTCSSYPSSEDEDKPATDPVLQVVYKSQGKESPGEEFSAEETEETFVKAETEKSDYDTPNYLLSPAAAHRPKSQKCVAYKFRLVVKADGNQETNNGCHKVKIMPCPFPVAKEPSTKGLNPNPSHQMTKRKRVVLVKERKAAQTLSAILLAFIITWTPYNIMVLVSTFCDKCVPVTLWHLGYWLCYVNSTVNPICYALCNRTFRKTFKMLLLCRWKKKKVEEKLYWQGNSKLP
Description: Antagonist activity at M5R (unknown origin) expressed in HEK293 cells harboring luc2P/NFAT-RE plasmid at 10 uM after 6 to 8 hrs by luciferase reporter gene assay. It counts as cell-based. The method, boiled down:
as §2
Background: Reporter assays use an easily measured gene product as a stand-in for the process of interest.

The test system of the next data set is Mus musculus. Description: Anorexic effect in high fat diet-induced obese C57BL/6J mouse model assessed as reduction in cumulative food intake at 10 mg/kg, po pretreated for 30 mins followed by food addition measured after 4 hrs relative to control. It counts as functional. Details: scale not given: the % may be the effect or the level left. In a few lines: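 Male C57BL/6J mice on high-fat diet, starved 12 h (8 am–8 pm) with water available, housed singly. Oral dose in 5% gum acacia in normal saline, vehicle group alongside. Food given 30 min after dosing, and cumulative intake measured over the 4 h night phase (9 pm–1 am). One-way ANOVA with Newman-Keuls test.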

Data set [8] can be described thus: AUClast in C57BL/6J mouse serum assessed as 4-(2-Amino-8-methyl-5,6,7,8-tetrahydroquinazolin-4-yl)phenol level at 20 mg/kg, po by LC-MS/MS analysis. It counts as ADME, organism-based. On the set-up: dose 20 mg/kg, time 0 - last, route oral. To be noted: in vivo. The method, boiled down:
as §1

In data set [9] the target is T2, Muscarinic acetylcholine receptor M1 (Homo sapiens) (UniProt P11229).
T2 sequence (whole entry): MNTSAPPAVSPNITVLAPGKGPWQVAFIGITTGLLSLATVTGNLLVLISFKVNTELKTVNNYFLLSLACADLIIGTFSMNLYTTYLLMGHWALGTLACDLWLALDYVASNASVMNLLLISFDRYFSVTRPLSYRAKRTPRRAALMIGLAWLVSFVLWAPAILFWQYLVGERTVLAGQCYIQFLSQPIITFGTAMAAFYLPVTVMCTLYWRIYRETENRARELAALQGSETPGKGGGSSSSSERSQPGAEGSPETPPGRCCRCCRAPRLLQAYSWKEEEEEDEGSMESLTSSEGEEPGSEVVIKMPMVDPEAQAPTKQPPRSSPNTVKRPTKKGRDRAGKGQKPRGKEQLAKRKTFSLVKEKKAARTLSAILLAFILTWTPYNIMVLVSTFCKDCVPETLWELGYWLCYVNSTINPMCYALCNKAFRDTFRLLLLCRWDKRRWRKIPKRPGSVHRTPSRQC
Description: Agonist activity at M1R (unknown origin) expressed in HEK293 cells harboring luc2P/NFAT-RE plasmid at 10 uM after 6 to 8 hrs by luciferase reporter gene assay. It counts as cell-based. The method, boiled down: as §2

A further data set deals with Histamine H2 receptor (Homo sapiens, UniProt P25021). Description: Agonist activity at recombinant human Gs-coupled H2 receptor expressed in HEK293T cells assessed as inhibition of forskolin-stimulated cAMP accumulation at 10 uM preincubated for 10 to 15 followed by forskolin-stimulation by Glo-sensor assay relative to control. Details: scale not given: the % may be the effect or the level left. It counts as functional, cell-based. The method, boiled down: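 HEK293T cells were transiently co-transfected with GloSensor-22F cAMP plasmid and human H2R plasmid, then held 15–18 h at 37 °C in 5% CO2. Cells were loaded with sodium luciferin (1 mg/ml) for 90 min. Agonist mode used 10 µM compound, with luminescence read directly after 10–15 min. Screening was in triplicate, scored as ≥50% change versus control.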

The nature of data set [10]: Ratio of AUClast in C57BL/6J mouse serum assessed as 4-(2-Amino-8-methyl-5,6,7,8-tetrahydroquinazolin-4-yl)phenol level to AUClast in C57BL/6J mouse serum. It counts as ADME. The method, boiled down:
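Male C57BL/6J mice (6–8 weeks) were fasted 12–16 h, then given a single oral dose of 20 mg/kg as a 2.5 mg/mL suspension in 1% gum acacia/water (n=5 per time point). Serum and brain (homogenised 1:6 in PBS) were sampled up to 24 h. Parent and demethylated metabolite were measured by LC-MS/MS (range 0.25–200 ng/mL). AUC ran to the last observation.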

Chain of Histamine H2 receptor (P25021 whole entry): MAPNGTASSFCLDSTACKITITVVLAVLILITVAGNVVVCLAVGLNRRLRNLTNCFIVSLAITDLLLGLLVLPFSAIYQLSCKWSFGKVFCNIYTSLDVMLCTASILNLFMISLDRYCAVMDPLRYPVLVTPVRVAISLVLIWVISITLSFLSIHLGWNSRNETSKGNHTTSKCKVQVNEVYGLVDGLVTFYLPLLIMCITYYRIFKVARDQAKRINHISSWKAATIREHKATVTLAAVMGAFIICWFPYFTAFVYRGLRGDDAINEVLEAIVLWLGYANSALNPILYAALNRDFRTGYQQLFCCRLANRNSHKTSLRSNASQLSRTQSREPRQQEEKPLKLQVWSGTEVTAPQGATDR
Chain of Kappa-type opioid receptor (Homo sapiens) (P41145 whole entry): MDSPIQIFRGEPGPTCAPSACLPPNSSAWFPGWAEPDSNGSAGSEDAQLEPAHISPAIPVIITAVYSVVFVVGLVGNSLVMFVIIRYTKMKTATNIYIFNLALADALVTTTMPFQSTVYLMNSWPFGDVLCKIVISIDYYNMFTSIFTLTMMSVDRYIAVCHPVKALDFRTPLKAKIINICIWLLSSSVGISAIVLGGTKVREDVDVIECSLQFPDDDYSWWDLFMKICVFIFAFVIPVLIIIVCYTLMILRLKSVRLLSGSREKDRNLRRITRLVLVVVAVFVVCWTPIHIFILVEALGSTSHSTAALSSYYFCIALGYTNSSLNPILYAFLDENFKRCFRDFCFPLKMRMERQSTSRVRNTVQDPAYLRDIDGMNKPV
Chain of Histamine H1 receptor (Homo sapiens) (P35367 whole entry): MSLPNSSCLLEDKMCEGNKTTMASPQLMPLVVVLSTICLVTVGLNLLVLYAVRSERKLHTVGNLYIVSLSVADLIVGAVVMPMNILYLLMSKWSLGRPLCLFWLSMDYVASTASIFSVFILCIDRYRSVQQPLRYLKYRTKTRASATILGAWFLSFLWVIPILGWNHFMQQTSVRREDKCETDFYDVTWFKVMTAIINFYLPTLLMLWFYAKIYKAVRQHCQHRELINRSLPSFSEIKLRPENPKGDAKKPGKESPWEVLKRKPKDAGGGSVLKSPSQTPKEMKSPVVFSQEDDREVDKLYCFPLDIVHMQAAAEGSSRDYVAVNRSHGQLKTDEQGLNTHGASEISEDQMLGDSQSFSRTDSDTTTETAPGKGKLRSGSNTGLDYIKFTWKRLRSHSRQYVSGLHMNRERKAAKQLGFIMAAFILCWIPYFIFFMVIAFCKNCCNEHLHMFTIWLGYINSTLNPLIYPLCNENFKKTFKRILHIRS

Take `COc1ccc(-c2nc(N)nc3c2CCCC3C)cc1` (racemic): the INH in data set [1] is more than 10 µM. Besides, the AUC(0-t) in data set [2] is 1920 ng·h/mL. Also, the inhibition result in data set [3] and in [7] was “inactive” in each case. This compound also had a half-life in data set [4] of 1.1 h. The maximum concentration (Cmax) in data set [5] turned out to be 323 ng/g. Moreover, the fraction unbound in data set [6] is 0.0424. The figures for the Activity in the data set on Mus musculus and at Histamine H2 receptor were 26% and less than 50%, respectively. The AUClast in data set [8] was 1646.9 ng·h/mL. In data set [9], the result was inactive. In addition, the “Ratio AUC” value in [10] is reported as 85.8%.

In general, AUC(0-t) refers to the area under the concentration-time curve up to a stated or last time point. For orientation: half-life means the time in which the quantity being followed falls by half. The term Cmax denotes the peak of the concentration-time curve.

Source of the values: ChEMBL document CHEMBL4393678, “Novel Tetrahydroquinazolinamines as Selective Histamine 3 Receptor Antagonists for the Treatment of Obesity” (J Med Chem, 2019).
